According to ChEMBL document CHEMBL4725495, “Resorufin Enters the Photodynamic Therapy Arena: A Monoamine Oxidase Activatable Agent for Selective Cytotoxicity” (ACS Med Chem Lett, 2020):
Activity calls are given as the source filed them. The calls are words filed in the database; no cut-off is given here.

Experiments:
NIH3T3 = assay: Induction of ROS production in […] cells irradiation with LED light for 30 mins measured after 3 hrs by DCFH-DA staining based fluorescence microscopy; format: functional, cell-based
Summary of the method: (§1)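 Cells loaded with R1 for 3 h and with DCFH2-DA ROS sensor, then irradiated 30 min with LED (20 mW/cm2); green emission from oxidized sensor imaged by fluorescence microscopy.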

[1] = biological target: T1, Amine oxidase [flavin-containing] B (Homo sapiens, UniProt P27338); assay: Prodrug activation assessed as MAO-B (unknown origin) mediated drug activation measured increase in emission signal at 620 nm at 10 uM over 3 hrs by fluorescence spectroscopy
T1 sequence (P27338 whole entry): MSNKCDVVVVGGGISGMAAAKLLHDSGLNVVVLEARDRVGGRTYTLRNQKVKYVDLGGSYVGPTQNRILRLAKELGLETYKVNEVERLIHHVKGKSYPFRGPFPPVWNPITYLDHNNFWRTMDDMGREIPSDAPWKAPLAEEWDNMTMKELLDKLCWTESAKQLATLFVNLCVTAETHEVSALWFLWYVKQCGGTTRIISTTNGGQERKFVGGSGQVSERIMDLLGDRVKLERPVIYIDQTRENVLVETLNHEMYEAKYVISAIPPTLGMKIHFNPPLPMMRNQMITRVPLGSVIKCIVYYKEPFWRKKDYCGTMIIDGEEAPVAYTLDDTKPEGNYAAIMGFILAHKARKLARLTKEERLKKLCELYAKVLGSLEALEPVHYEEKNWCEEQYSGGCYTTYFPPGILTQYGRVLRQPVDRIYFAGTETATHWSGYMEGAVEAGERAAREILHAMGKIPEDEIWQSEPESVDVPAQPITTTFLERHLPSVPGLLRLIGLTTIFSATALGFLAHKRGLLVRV

SH-SY5Y [2] = assay: Photocytotoxicity against human SH-SY5Y cells assessed as reduction in cell viability irradiated with 595 nm LED for 4 hrs measured after 24 hrs by MTT assay; format: functional, cell-based; settings: light or radiation study
Summary of the method: (§2)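 Cells incubated with varying R1 concentrations, then irradiated 4 h with 595 nm LED (20 mW/cm2); viability read by MTT assay; IC50 from concentration–viability curves.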

[3] = biological target: T2, Amine oxidase [flavin-containing] A (Homo sapiens, UniProt P21397); assay: Prodrug activation assessed as MAO-A (unknown origin) mediated drug activation by measuring red shift of absorption maxima at 588/595 nm at 10 uM for 3 hrs by absorption spectroscopy
T2 sequence (P21397 whole entry): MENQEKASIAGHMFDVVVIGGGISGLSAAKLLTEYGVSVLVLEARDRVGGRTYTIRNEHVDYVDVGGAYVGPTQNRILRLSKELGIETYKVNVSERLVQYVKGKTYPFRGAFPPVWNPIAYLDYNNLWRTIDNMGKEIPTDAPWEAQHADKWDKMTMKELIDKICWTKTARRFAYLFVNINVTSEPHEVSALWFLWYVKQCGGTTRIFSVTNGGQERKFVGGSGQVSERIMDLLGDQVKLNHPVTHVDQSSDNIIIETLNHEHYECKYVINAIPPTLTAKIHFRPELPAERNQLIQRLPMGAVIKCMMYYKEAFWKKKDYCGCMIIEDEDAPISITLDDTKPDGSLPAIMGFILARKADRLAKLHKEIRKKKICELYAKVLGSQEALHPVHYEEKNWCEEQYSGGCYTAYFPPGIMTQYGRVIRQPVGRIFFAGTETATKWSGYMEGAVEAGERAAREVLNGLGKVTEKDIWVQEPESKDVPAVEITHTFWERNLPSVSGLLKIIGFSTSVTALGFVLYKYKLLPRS

SH-SY5Y [4] = assay: Photocytotoxicity against human SH-SY5Y cells assessed as cell viability at 2.5 uM irradiated with 595 nm LED for 4 hrs measured after 24 hrs by MTT assay; format: functional; settings: light or radiation study, read-out: Activity; summary of the method: as §2
SH-SY5Y [5] = assay: Photocytotoxicity against human SH-SY5Y cells assessed as cell viability in dark at 2.5 uM measured after 24 hrs by MTT assay; format: functional, cell-based
Summary of the method: (§3)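 Cells incubated with varying R1 concentrations and kept in the dark in parallel with irradiated plates; viability by MTT assay.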

SH-SY5Y [6] = assay: Induction of apoptosis in human SH-SY5Y cells assessed as late apoptotic cells level irradiated with 595 nm LED for 4 hrs at 2.5 uM by Annexin V-FITC/PI staining based confocal microscopy; format: functional, cell-based
Summary of the method: (§4)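 SH-SY5Y cells incubated with R1 (2.5 μM), kept dark or irradiated 4 h with 595 nm LED (20 mW/cm2), then stained with annexin V-FITC (green, early apoptosis) and propidium iodide (red, late apoptotic/necrotic); confocal imaging.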

[7] = Photocytotoxicity against […] cells assessed as cell viability at 2.5 uM irradiated with 595 nm LED for 4 hrs measured after 24 hrs by MTT assay; format: cell-based, NIH3T3; settings: read-out: Activity; summary of the method: as §2
SH-SY5Y [8] = assay: Induction of apoptosis in human SH-SY5Y cells assessed as apoptotic cells incubated in dark for 4 hrs at 2.5 uM by Annexin V-FITC/PI staining based confocal microscopy; format: functional, cell-based; summary of the method: as §4
[9] = Induction of singlet oxygen generation using PBS buffer assessed as decrease in absorbance of ADMDA at 380 nm irradiated with 595 nm LED; format: functional
Summary of the method: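 R1 (10 μM) pretreated with MAO-A or MAO-B (20 μg/mL) in PBS pH 7.4, 1% DMSO, with water-soluble anthracene trap ADMDA; kept dark 2 min, then irradiated with 595 nm LED (20 mW/cm2); ADMDA absorbance at 380 nm followed.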

[10] = Photostability in pH 7.4 PBS buffer at 408/500 nm irradiated with 595 nm LED for 4 hrs; format: physicochemical; settings: pH 7.4, 4 h
[11] = Photocytotoxicity against […] cells assessed as reduction in cell viability irradiated with 595 nm LED for 4 hrs measured after 24 hrs by MTT assay; format: cell-based; settings: NIH3T3, light or radiation study; summary of the method: as §2
SH-SY5Y [12] = assay: Induction of apoptosis in human SH-SY5Y cells assessed as necrotic cells level irradiated with 595 nm LED for 4 hrs at 2.5 uM by Annexin V-FITC/PI staining based confocal microscopy; format: functional, cell-based; summary of the method: as §4
SH-SY5Y [13] = assay: Induction of ROS production in human SH-SY5Y cells assessed as green emission irradiation with LED light for 30 mins measured after 3 hrs incubation by DCFH-DA staining based fluorescence microscopy; format: functional, cell-based; summary of the method: as §1
SH-SY5Y [14] = assay: Induction of ROS production in human SH-SY5Y cells assessed as green emission irradiation with LED light after 30 mins in presence of NaN3 measured after 3 hrs incubation by DCFH-DA staining based fluorescence microscopy; format: functional, cell-based
Summary of the method: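 SH-SY5Y cells pretreated with NaN3 as 1O2 quencher, then incubated with R1 and DCFH2-DA and irradiated with LED (20 mW/cm2); sensor green emission imaged by fluorescence microscopy.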

[15] = biological target: T2, Amine oxidase [flavin-containing] A; assay: Prodrug activation assessed as MAO-A (unknown origin) mediated drug activation measuring increase in emission signal at 620 nm at 10 uM over 3 hrs by fluorescence spectroscopy
[16] = Photocytotoxicity against […] cells assessed as cell viability in dark at 2.5 uM measured after 24 hrs by MTT assay; format: cell-based; settings: nih3t3, 24 h; summary of the method: as §3
MCF7 = assay: Photocytotoxicity against human MCF-7 cells assessed as reduction in cell viability irradiated with 595 nm LED for 4 hrs measured after 24 hrs by MTT assay; format: functional, cell-based; settings: MCF7, light or radiation study; summary of the method: as §2
SH-SY5Y [17] = assay: Photocytotoxicity against human SH-SY5Y cells assessed as reduction in cell viability for 30 mins followed by irradiation with LED light after 30 mins by MTTassay; format: functional, cell-based; settings: light or radiation study, 0.5 h
Summary of the method: (§5)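 Cells incubated with varying R1 concentrations, then irradiated 30 min with 595 nm LED (20 mW/cm2); viability by MTT assay; IC50 from curves.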

SH-SY5Y [18] = assay: Induction of ROS production in human SH-SY5Y cells in dark measured 3 hrs by DCFH2-DA fluorescence assay relative to control
SH-SY5Y [19] = assay: Induction of ROS production in human SH-SY5Y cells irradiation with LED light for 30 mins measured after 3 hrs by DCFH-DA staining based fluorescence microscopy in presence of clorgyline; format: functional, cell-based
Summary of the method: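 SH-SY5Y cells pretreated 30 min with clorgyline (0.1 μM), then incubated 3 h with R1 plus DCFH2-DA sensor and irradiated 30 min with LED (20 mW/cm2); green fluorescence imaged.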

[20] = Photocytotoxicity against […] cells assessed as reduction in cell viability for 30 mins followed by irradiation with LED light after 30 mins by MTTassay; format: cell-based; settings: nih3t3, 0.5 h; summary of the method: as §5
SH-SY5Y [21] = assay: Induction of apoptosis in human SH-SY5Y cells assessed as early apoptotic cells level irradiated with 595 nm LED for 4 hrs at 2.5 uM by Annexin V-FITC/PI staining based confocal microscopy; format: functional, cell-based; summary of the method: as §4

With `NCCCOc1ccc2nc3ccc(=O)cc-3oc2c1I` as the molecule, how does the Activity (NIH3T3) read?
Its Activity is “inactive”.

And the Activity [1]?
Its Activity is “Not Active”.

What about the IC50 (SH-SY5Y [2]) of the same molecule?
The IC50 was 0.42 µM.

And the Activity [3]?
The Activity was “Active”.

What about the viability at 2.5 µM (SH-SY5Y [4]) of the same molecule?
Its viability at 2.5 µM is 3%.

And the Activity (SH-SY5Y [5])?
Its Activity is “inactive”.

And the Activity (SH-SY5Y [6])?
Its Activity is “Active”.

What about the viability at 24 h, 2.5 µM [7] of the same molecule?
The viability at 24 h, 2.5 µM was 70%.

And the Activity (SH-SY5Y [8])?
The Activity was “inactive”.

And the Activity [9]?
The Activity was “inactive”.

And the Stabilty [10]?
Its Stabilty is “Stable”.

And the IC50 [11]?
The IC50 was 6.5 µM.

And the Activity (SH-SY5Y [12])?
The Activity was “Active”.

What about the Activity (SH-SY5Y [13]) of the same molecule?
Its Activity is “Active”.

And the Activity (SH-SY5Y [14])?
Its Activity is “inactive”.

What about the Activity [15] of the same molecule?
Its Activity is “Not Active”.

And the Activity [16]?
Its Activity is “Non-Toxic”.

What about the IC50 (MCF7) of the same molecule?
Its IC50 is 4 µM.

What about the IC50 (SH-SY5Y [17]) of the same molecule?
Its IC50 is 1.9 µM.

What about the Activity (SH-SY5Y [18]) of the same molecule?
The Activity was “inactive”.

And the Activity (SH-SY5Y [19])?
The Activity was “inactive”.

What about the Activity [20] of the same molecule?
The Activity was “Non-Toxic”.

And the Activity (SH-SY5Y [21])?
The Activity was “Active”.
